Assay results from ChEMBL document CHEMBL1135828, “Syntheses and antitumor targeting G1 phase of the cell cycle of benzoyldihydroisoquinolines and related 1-substituted isoquinolines” (J Med Chem, 2002).

What follows are compounds tested on L1210 (1565) (assay: Percent inhibition against cells in G 1 phase by the compound at the dose 10 uM). Conditions: Mus musculus.
Type: functional

SMILES | inhibition at 10 µM
COc1cc2c(cc1OCc1ccccc1)CCN=C2C(=O)c1ccccc1 | 85%
O=C(C1=NCCc2cc(OCc3ccccc3)ccc21)c1ccccc1 | 54%

The compounds below were run on L1210 (1565) (assay: Percent inhibition against cells in G 1 phase by the compound). Conditions: not given.
Type: functional, Mus musculus

SMILES | Inhibition
CCCCCOc1cc2c(cc1OC)C(C)=NCC2 | 72%

These compounds were tested on L1210 (1565) (assay: Inhibitory activity against L 1210 cell proliferation). Conditions: Mus musculus.
Type: functional, cell-based
How it was run: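 L1210 murine leukemia cells grown in RPMI 1640 with 10% fetal calf serum, 2 mM L-glutamine, penicillin/streptomycin and 10 mM Hepes (pH 7.4). Cells exposed to graded drug concentrations for 48 h. Microculture tetrazolium assay read-out; IC50 is the concentration reducing optical density by 50% relative to untreated controls.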

SMILES | IC50
COc1cc2ccnc(C(=O)c3ccccc3)c2cc1OCc1ccccc1 | > 10 µM
COc1cccc(C(=O)C2=NCCc3cc(OCc4ccccc4)ccc32)c1 | 1.4 µM
COc1cc2c(cc1OCC=C(C)C)CCN=C2C(=O)c1ccccc1 | 9.4 µM
COc1cc2c(cc1OCc1ccccc1)CCN=C2C(=O)c1ccccc1O | > 10 µM
COc1cc2c(cc1OCc1ccccc1)CCN=C2C(=O)c1ccccc1OC | > 10 µM
COc1ccc(COc2cc3c(cc2OC)C(C(=O)c2ccccc2)=NCC3)cc1 | 11.1 µM
COc1cc2c(C(=O)c3ccccc3)nccc2cc1O | > 10 µM
COc1ccccc1C(=O)C1=NCCc2cc(OCc3ccccc3)ccc21 | 12.3 µM
CCCCCOc1ccc2c(c1)CCN=C2C(=O)c1ccccc1 | 1 µM
COc1cc2c(cc1OCc1ccccc1)CCN=C2C(=O)c1ccc(O)cc1 | > 10 µM
COc1cc2c(cc1OCc1ccccc1)CCN=C2C(=O)c1ccccc1 | 4.1 µM
CCCCCOc1cc2c(cc1OC)CCN=C2C(=O)c1ccccc1 | 3.7 µM
COc1cc2c(C(=O)c3cccc(O)c3)nccc2cc1OCc1ccccc1 | 11.6 µM
C[N+]1=C(C(=O)c2ccccc2)c2ccc(OCc3ccccc3)cc2CC1 | 9.8 µM
C/C=C/COc1cc2c(cc1OC)C(C(=O)c1ccccc1)=NCC2 | 13.1 µM
COc1ccc(C(=O)C2=NCCc3cc(OCc4ccccc4)c(OC)cc32)cc1OC | 13 µM
COc1cc2c(cc1O)CCN=C2c1ccccc1 | > 10 µM
CCCCCOc1cc2c(cc1OC)C(C)=NCC2 | 7.7 µM
CCCCC1=NCCc2cc(OCc3ccccc3)c(OC)cc21 | > 10 µM
CCCCCOc1cc2c(cc1OC)C(C(=O)c1ccccc1)=NCC2 | 4.5 µM
COc1cc2c(cc1O)C(C(=O)c1ccccc1)=NCC2 | > 10 µM
COc1cc2c(cc1OCc1ccccc1)CCN=C2C(=O)c1cccc(S(=O)(=O)c2ccc(C)cc2)c1 | 4.1 µM
COc1cc2c(cc1OCc1ccccc1)CCN=C2c1ccccc1O | > 10 µM
COc1cc2c(C(=O)c3ccccc3)nccc2cc1OCc1ccccc1 | > 10 µM

SMILES | IC50
COc1cc2c(cc1OCc1ccccc1)CCN=C2c1ccccc1 | > 10 µM
C/C=C/COc1ccc2c(c1)CCN=C2C(=O)c1ccccc1 | > 10 µM
CCOc1cc2c(cc1OC)C(C(=O)c1ccccc1)=NCC2 | 11.9 µM
COc1ccc(COc2cc3ccnc(C(=O)c4ccccc4)c3cc2OC)cc1 | > 10 µM
COc1cc2ccnc(C(=O)c3ccccc3)c2cc1O | > 10 µM
COc1cc2c(cc1OCc1ccccc1)CCN=C2C(=O)c1cccc(OC(C)=O)c1 | 4.7 µM
CCCCCOc1cc2ccnc(C(=O)c3ccccc3)c2cc1OC | > 10 µM
COc1cc2c(cc1O)CCN=C2C(=O)c1ccccc1 | > 10 µM
CC(C)=CCOc1ccc2c(c1)CCN=C2C(=O)c1ccccc1 | 3.8 µM
COc1cccc(C(=O)C2=NCCc3cc(OCc4ccccc4)c(OC)cc32)c1 | 2.5 µM
COc1cc2c(C(=O)c3ccccc3O)nccc2cc1OCc1ccccc1 | > 10 µM
O=C(C1=NCCc2cc(OCc3ccccc3)ccc21)c1ccccc1 | 6.5 µM
COc1cc2c(cc1OCc1ccccc1)CCN=C2C(=O)c1ccc(OS(=O)(=O)c2ccc(C)cc2)cc1 | > 10 µM
CC(C)COc1ccc2c(c1)CCN=C2C(=O)c1ccccc1 | 11.9 µM
COc1cc2c(C(=O)c3ccc(O)cc3)nccc2cc1OCc1ccccc1 | 11.5 µM
COc1cc2c(cc1OCc1ccccc1)C(C(=O)c1ccccc1)=NCC2 | 3.6 µM
c1ccc(COc2ccc3c(c2)CCN=C3c2ccccc2)cc1 | > 10 µM
COc1cc2c(cc1OCC(C)C)CCN=C2C(=O)c1ccccc1 | 6.1 µM
COc1ccc(C(=O)C2=[N+](C)CCc3cc(OCc4ccccc4)c(OC)cc32)cc1OC | > 10 µM
COc1cc2c(cc1OCc1ccccc1)CCN=C2C(=O)c1ccccc1OS(=O)(=O)c1ccc(C)cc1 | > 10 µM
CCCCC1=NCCc2cc(OCc3ccccc3)ccc21 | > 10 µM
COc1ccc(C(=O)C2=NCCc3cc(OCc4ccccc4)ccc32)cc1 | > 10 µM
COc1ccc(C(=O)C2=NCCc3cc(OCc4ccccc4)ccc32)cc1OC | > 10 µM
COc1cc2c(cc1OCc1ccccc1)CCN=C2C(=O)c1cccc(O)c1 | 5.3 µM

Each compound was assayed on L1210 (1565) (assay: Percent inhibition against cells in G 1 phase by the compound at the dose 5 uM). Conditions: Mus musculus.
Type: functional

SMILES | inhibition at 5 µM
CCCCCOc1ccc2c(c1)CCN=C2C(=O)c1ccccc1 | 63%
CCCCCOc1cc2c(cc1OC)CCN=C2C(=O)c1ccccc1 | 63%
COc1cc2c(cc1OCc1ccccc1)CCN=C2C(=O)c1cccc(O)c1 | 67%

Each compound was assayed on L1210 (1565) (assay: Percent inhibition against cells in G 1 phase by the compound at the dose 25 uM). Conditions: Mus musculus.
Type: functional

SMILES | inhibition at 25 µM
COc1cc2c(cc1OCC=C(C)C)CCN=C2C(=O)c1ccccc1 | 65%
COc1cc2c(cc1OCc1ccccc1)CCN=C2C(=O)c1cccc(S(=O)(=O)c2ccc(C)cc2)c1 | 70%
COc1cc2c(cc1OCC(C)C)CCN=C2C(=O)c1ccccc1 | 63%
